This is a sample that favours compounds with a hit; in the whole collection about 2.2% have one here.
Tb hexokinase: blocks Trypanosoma brucei hexokinase 1 activity | recombinant TbHK1, G6PDH-coupled NADH A340 | inhibition, % at 10 µM | 0.11% of 220,000 active | AID 1430;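 active = inhibition of 50% or more in the single-dose primary screen; inactive = inhibition below 50%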
Hck Nef HTS: human Hck-Nef kinase inhibition; 0.68% of 220,000 active; Recombinant Hck-YEEI plus Nef, Z-Lyte FRET kinase assay; AID 463187; inhibition, % at 20 µM; P08631;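 active = Hck-Nef kinase inhibition above about 50%, limit read from the data; inactive = inhibition below that limit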;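 also: 0% = DMSO with Hck plus Nef and 100% = Hck alone without Nef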
Runt-SMMHC FRET: inhibitors of human RUNX1 Runt domain binding to CBFb-SMMHC; 0.74% of 220,000 active; Cerulean-Runt/Venus-CBFb-SMMHC FRET ratio 530/480, 1 h; inhibition, % at 20 µM; AID 1434; Q01196+Q13951;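 active = mean inhibition across duplicate retests at 20 µM reaching about 50%, limit read from the data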;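 also: 0% = DMSO wells and 100% = wells with excess untagged CBFb-SMMHC; inhibitors lower the FRET ratio by blocking Runt binding to CBFb-SMMHC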
Target sequence (Q01196 whole entry, looked up, the tested form may be a part): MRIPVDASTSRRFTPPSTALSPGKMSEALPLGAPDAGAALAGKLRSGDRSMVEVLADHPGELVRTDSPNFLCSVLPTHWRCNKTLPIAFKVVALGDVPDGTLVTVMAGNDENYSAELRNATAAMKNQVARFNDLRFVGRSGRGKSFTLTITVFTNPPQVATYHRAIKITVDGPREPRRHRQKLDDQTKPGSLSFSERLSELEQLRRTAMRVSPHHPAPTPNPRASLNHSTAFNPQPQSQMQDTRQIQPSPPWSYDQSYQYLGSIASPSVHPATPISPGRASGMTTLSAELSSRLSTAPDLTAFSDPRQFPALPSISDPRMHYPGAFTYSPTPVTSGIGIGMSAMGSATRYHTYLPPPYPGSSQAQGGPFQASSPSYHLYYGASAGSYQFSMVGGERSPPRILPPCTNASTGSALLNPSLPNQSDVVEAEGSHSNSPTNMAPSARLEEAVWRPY
Target sequence (Q13951 whole entry, looked up, the tested form may be a part): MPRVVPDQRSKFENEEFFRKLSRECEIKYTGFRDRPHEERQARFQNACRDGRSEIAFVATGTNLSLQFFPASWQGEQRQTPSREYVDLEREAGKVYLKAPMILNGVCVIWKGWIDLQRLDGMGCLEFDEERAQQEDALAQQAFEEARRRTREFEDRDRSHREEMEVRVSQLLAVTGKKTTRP
RanGTP-Impb inh: disruptors of Ran-importin-beta complex formation – biochemical, FRET, CFP-Ran, YFP-importin-beta, homogeneous, primary screen; inhibition, % (test concentration not listed); AID 2216; cell-free CFP-Ran/YFP-importin-beta FRET ratio; 1.1% of 300,000 active;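 active = more than half of the replicate wells show a fall in the fluorescence ratio signal beyond about 16%, limit read from the data, passing the limit was not always enough; inconclusive = exactly half of the replicate wells pass the set limit; inactive = fewer than half of replicates pass the limit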;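 also: 0% = DMSO wells and 100% = Ran loaded with GDP instead of GTP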
Runt-CBFb FRET: inhibitors of human RUNX1 Runt domain binding to CBFb. Cerulean-Runt/Venus-CBFb FRET ratio 530/480, 1 h. inhibition, % at 20 µM. AID 1496. 0.46% of 220,000 active. Q01196+Q13951;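 active = inhibition over about 50% at 20 µM in the single-dose screen, limit read from the data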;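 also: 0% = DMSO wells and 100% = excess unlabeled CBFb competitor control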
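Measured by: fluorescence energy transfer, 422 nm excitation, 530/480 nm emission; test system: Cerulean-tagged RUNX1 Runt domain (FRET donor) fusion protein; buffer or medium: Tris pH 7.5 buffer with BSA; compound: one dose, 20 µM compound, 1% DMSO; times: two 1 h room-temperature incubations shielded from light; benchmarks: unlabeled CBFb 5 µM, positive control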
14-3-3 Bad inh: disrupts binding of bovine 14-3-3 zeta to phospho-Bad peptide. P63103. TR-FRET 14-3-3zeta/Dy647-pBad peptide displacement, 1 h. inhibition, % at 21.7 µM. 0.71% of 220,000 active. AID 781;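 active = inhibition above about 70%, limit read from the data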;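 also: 0% = full 14-3-3 plus peptide FRET controls and 100% = background without 14-3-3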
* marks the source's active call; other numbers are inactive results; ? = inconclusive; · = not tested or not shown; [ ] = dose if it differs, or a comment.

SMILES	Tb hexokinase	Hck Nef HTS	Runt-SMMHC FRET	RanGTP-Impb inh	Runt-CBFb FRET	14-3-3 Bad inh
O=C(CCC(=O)OC(C(=O)c1ccccc1)c1ccccc1)Nc1ccccc1 (stereo not given)	-2	-2	-5	0	-2	87*
O=C(Nc1ccc(Cc2ccncc2)cc1)c1cccc([N+](=O)[O-])c1	32	-1	1	1	1	7
COc1cccc(N2CCN(C(=O)c3oc4ccccc4c3NC(=O)CCc3cc(OC)no3)CC2)c1	·	·	·	21	·	·
COC(=O)CN1CCN(C(c2ccccc2)c2ccccc2)CC1	-8	1	-2	2	1	-1
CCN1CCc2c(sc(NC(=O)c3ccc(S(=O)(=O)N4CC(C)OC(C)C4)cc3)c2C(N)=O)C1 (stereo not given)	·	·	·	28*	·	·
Cn1c(=O)c2c(nc(N3CCCCCC3)n2CC(O)COc2ccccc2)n(C)c1=O (stereo not given)	-1	2	-8	-4	-2	72*
Cc1cc(/C=C2\SC(=S)N(C)C2=O)c(C)n1-c1cccc(O)c1	-6	-9	-48	36*	-15	-1
CN(c1ccccc1)S(=O)(=O)c1cccc(C(=O)OCC(=O)NCCCN2CCCC2=O)c1	6	1	-2	?	-1	-6
CN(C)/C=C1/OC(=O)C(C#N)=C1c1ccc(Cl)cc1	·	·	·	0	·	·
O=C(CSc1nnc(Cc2ccccc2)o1)Nc1ccc2c(c1)OCO2	-10	-1	0	7	2	-8
COc1ccccc1C(=O)NC1CCN(C(=S)NCCc2ccccc2)CC1	4	20	2	9	-1	-13
CCC(C)c1ccccc1NC(=O)c1cc(C)no1 (stereo not given)	·	·	·	0	·	·
CCOC(=O)c1cc2c(ccn2C)n1CC(=O)N1CCCC(C)C1 (stereo not given)	-6	1	-15	24*	23	-19
O=C(Nc1cccnc1)c1cc2c(ccc3ccccc32)o1	-5	0	18	-1	-3	77*
CC(c1nc2ccccc2c(=O)[nH]1)N(C)c1ccc2ccccc2c1 (stereo not given)	17	-1	3	96*	2	-15
Cc1ccc(C2C3=C(CC(C)(C)CC3=O)N(CCN3CCOCC3)C3=C2C(=O)CC(C)(C)C3)cc1	-17	38	79*	125*	10	-7
CCOC(=O)/C(C#N)=C1/C=C(C)c2ccccc2N1	-5	48	91*	4	44	1
Cc1csc(=N)n1CC(=O)N1CCc2ccccc21	-2	0	1	-2	-1	-10
CN1CCN(c2nc3ccccn3c(=O)c2/C=C(\C#N)S(=O)(=O)c2ccccc2)CC1	-22	9	5	72*	2	-7
O=Cc1ccc(O)cc1O	·	·	·	5	·	·
Cc1ccc(-c2nc(NC(=O)c3cc(C(C)(C)C)nn3C)sc2C)cc1Cl	-25	3	-2	-4	0	0
CCN1C(=O)/C(=C\N(C)C)S/C1=N\S(=O)(=O)c1ccccc1	-19	25	-19	0	0	92*
CCCNC(=O)c1c(N)n(-c2ccc3c(c2)OCO3)c2nc3ccccc3nc12	32	21	6	3	5	·
COC(=O)/C(C#N)=C/c1c(N2CCN(c3ccccc3)CC2)nc2c(C)cccn2c1=O	·	·	·	3	·	·
O=C(CC1SC(=NCC2CCCO2)NC1=O)Nc1cccc2ccccc12 (stereo not given)	33	3	0	-2	81*	-12
SMILES	Tb hexokinase	Hck Nef HTS	Runt-SMMHC FRET	RanGTP-Impb inh	Runt-CBFb FRET	14-3-3 Bad inh
O=C(CSCc1ccccn1)Nc1ccccc1	-8	-2	0	3	0	-2
COc1ccc(CN2CCC(n3nccc3NC(=O)C3CCCC3)CC2)cc1	·	·	·	1	·	·
CCOC(=O)c1cc2c(ccc3nc(C)c(C)c32)[nH]c1C	·	·	·	-23	·	·
CN1CC=C2C(C#N)=C(N)C(C#N)(C#N)C(Cc3ccccc3)C2C1 (stereo not given)	-4	13	78*	100*	110*	-11
CC(=O)N(C(C)=O)S(=O)(=O)c1ccc(N=NN2CCCCC2)cc1	-16	1	-5	-2	1	-18
Brc1ccc(-c2ccc(/C=N/Nc3nc4ccccc4[nH]3)o2)cc1	-2	8	63	64*	26	-6
CCOC(=O)C1CCN(Cc2ccc(O)c(OC)c2)CC1	1	0	-7	-1	5	84*
CC(NC(=O)OC(C)(C)C)C(=O)Oc1cc2oc(=O)cc(-c3ccccc3)c2cc1Cl (stereo not given)	-8	4	79*	1	19	1
Cc1ccc(C)c(CNC(=O)Nc2ccccc2)c1	·	·	·	5	·	·
Cc1ccc2nc3c(cc(C#N)c(=N)n3Cc3cccnc3)c(=O)n2c1	-3	16	·	94*	·	-4
CCCCn1c(=O)nc2n(-c3ccc(Cl)cc3)c3ccccc3cc-2c1=O	3	3	82*	59*	103*	-6
Cc1nn(C)c(Cl)c1C(N)=O	0	6	-6	-3	-1	-12
O=C(CSc1nccc(=O)[nH]1)NN(c1ccccc1)c1ccccc1	2	14	-4	-3	1	-11
CCOc1ccc(CCNC(=O)COc2cccc(-n3cnnn3)c2)cc1OCC	·	·	·	-1	·	·
CCOC(=O)c1c(N)n(C2CC(C)(C)NC(C)(C)C2)c2nc3ccccc3nc12	-15	30	94*	?	50	7
O=C(CN1C(=O)S/C(=C\c2ccc(F)cc2)C1=O)NC1C=CS(=O)(=O)C1 (stereo not given)	·	·	·	16*	·	·
N#C/C(=C\c1cn(Cc2ccccc2)c2ccccc12)C(=O)NCc1ccco1	29	2	-22	-1	-11	-4
O=C(Nc1ccccc1C(=O)O)c1ccc(CN2C(=O)c3ccccc3C2=O)cc1	·	·	·	-2	·	·
O=C(NNc1c2ccccc2nc2ccccc12)c1ccccc1Cl	·	·	·	27*	·	·
O=c1c2ccccc2nc2n1CCC2	-3	0	-90	3	-18	94*
C=CCN=C1SC(C)C(=O)N1S(=O)(=O)c1ccccc1 (stereo not given)	2	1	-3	-3	1	7
COc1ccc(CN(C(=O)c2cc(=O)c3cc(C)cc(C)c3o2)C2CCS(=O)(=O)C2)cc1 (stereo not given)	-16	17	-6	0	-4	-4
O=C(O)CCN1Cc2ccccc2C1=O	-2	4	7	-1	2	85*
COc1cc2ccccc2nn1	3	-31	82*	65*	10	-2
Cc1cccn2c(=O)c3cc(S(=O)(=O)c4ccccc4)c(=N)n(Cc4ccco4)c3nc12	-6	31	·	93*	·	0
Cc1cc(=O)n2c3ccccc3n(CC(O)CN3CCOCC3)c2c1C#N (stereo not given)	-26	-7	1	130*	-1	7
